Source: ChEMBL document CHEMBL5653613 (Mol Cancer Ther, 2013)
pIC50: −log10 of the molar value. The source made the active and inactive calls. The calls are words filed in the database; no cut-off is given here.

Experiments:
[1] = test system: T47D; test: Induction of apoptosis in human T47D cells assessed as viable cells at 5 umol/L incubated for 3 days by Annexin V/PI staining based flow cytometry (reference value: 95.7 %); assay type: functional; conditions: 72 h, dose 5 µmol/L, time 3 day, read-out: Activity
[2] = test system: MCF7; test: Induction of polyploidy in human MCF7 cells assessed as cells with 4N chromosome contents at 5 uM incubated for 72 hrs by PI staining based flow cytometry (reference value: 36); assay type: functional
[3] = test system: MCF7; test: Induction of polyploidy in human MCF7 cells assessed as cells with 4N chromosome contents at 5 uM incubated for 48 hrs by PI staining based flow cytometry (reference value: 36); assay type: functional
[4] = test system: MCF7; test: Induction of polyploidy in human MCF7 cells assessed as cells with 2N chromosome contents at 5 uM incubated for 48 hrs by PI staining based flow cytometry (reference value: 52); assay type: functional
[5] = test system: T47D; test: Induction of apoptosis in human T47D cells assessed as early cells at 5 umol/L incubated for 3 days by Annexin V/PI staining based flow cytometry (reference value: 0.8 %); assay type: functional; conditions: dose 5 µmol/L; time 3 day; at 5 µM
[6] = test system: T47D; test: Disruption of microtubule dynamics in human T47D cells assessed as lack of metaphase equatorial alignment at 5 umol/L incubated for 24 hrs by immunofluorescence staining based analysis; assay type: functional, cell-based; conditions: dose 5.0 µmol/L
Summary of the method: (§1)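 T-47D cells (1 × 10^6/dish) in RPMI-1640 with 5% FBS were treated with or without 5 µmol/L for 24, 48 and 72 h. Cells were fixed in cold acetone and stained with mouse anti-α-tubulin or anti-γ-tubulin, then an FITC anti-mouse IgG secondary, plus DAPI. Fluorescence microscopy, 200× magnification.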

[7] = Effect on methotrexate resistance in human T47D cells with compound-induced polyploidy assessed as change in methotrexate-induced cytotoxicity by measuring increase in methotrexate IC50 at 5 umol/L preincubated for 72 hrs followed by compound washout and subsequent methotrexate treatment for 72 hrs by MTS assay; assay type: functional, cell-based
[8] = test system: ZR-75-1; test: Induction of polyploidy in human ZR-75-1 cells assessed as cells with 8N chromosome contents at 5 uM incubated for 72 hrs by PI staining based flow cytometry (reference value: 0); assay type: functional
[9] = test system: T47D; test: Induction of polyploidy in human T47D cells assessed as cells with 16N chromosome contents at 5 uM incubated for 24 hrs by PI staining based flow cytometry (reference value: 0); assay type: functional
[10] = test system: ZR-75-1; test: Induction of polyploidy in human ZR-75-1 cells assessed as cells with 4N chromosome contents at 5 uM incubated for 24 hrs by PI staining based flow cytometry (reference value: 35); assay type: functional
[11] = test system: ZR-75-1; test: Induction of polyploidy in human ZR-75-1 cells at 5 umol/L incubated for 72 hrs by microscopic analysis relative to control; assay type: functional; conditions: dose 5 µmol/L, at 5 µM
Summary of the method: (§2)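 Cells stained with Hema-3 and photographed under a light microscope with CCD camera. Polyploid cells scored as percent of the population.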

[12] = test system: T47D; test: Induction of apoptosis in human T47D cells assessed as cell death at 5 uM; assay type: functional, cell-based; conditions: TDE = time-dependent effect
[13] = test system: ZR-75-1; test: Induction of polyploidy in human ZR-75-1 cells at 5 uM incubated for 72 hrs by microscopic analysis; assay type: functional, cell-based; summary of the method: as §2
[14] = test system: ZR-75-1; test: Induction of polyploidy in human ZR-75-1 cells assessed as cells with 8N chromosome contents at 5 uM incubated for 24 hrs by PI staining based flow cytometry (reference value: 0); assay type: functional
[15] = test system: ZR-75-1; test: Induction of polyploidy in human ZR-75-1 cells assessed as cells with 4N chromosome contents at 5 uM incubated for 72 hrs by PI staining based flow cytometry (reference value: 35); assay type: functional
[16] = test system: MCF7; test: Induction of apoptosis in human MCF7 cells assessed as viable cells at 5 umol/L incubated for 3 days by Annexin V/PI staining based flow cytometry (reference value: 98.1 %); assay type: functional; conditions: MCF7, 72 h, dose 5 µmol/L, time 3 day, read-out: Activity
[17] = test system: T47D; test: Disruption of microtubule dynamics in human T47D cells assessed as absence of functional bipolar spindle assembly at 5 umol/L incubated for 24 hrs by immunofluorescence staining based analysis; assay type: cell-based; conditions: dose 5.0 µmol/L; summary of the method: as §1
[18] = test system: T47D; test: Induction of polyploidy in human T47D cells assessed as cells with 8N chromosome contents at 5 uM incubated for 72 hrs by PI staining based flow cytometry (reference value: 0); assay type: functional
[19] = test system: ZR-75-1; test: Induction of cell death of human ZR-75-1 cells with RON-/- at 5 umol/L incubated for 72 hrs followed by media replacement without compound measured upto 10 days by microscopic analysis; assay type: functional, cell-based; conditions: dose 5.0 µmol/L
[20] = test system: ZR-75-1; test: Induction of polyploidy in human ZR-75-1 cells assessed as cells with 2N chromosome contents at 5 uM incubated for 24 hrs by PI staining based flow cytometry (reference value: 48); assay type: functional
[21] = Effect on cisplatin resistance in human T47D cells with compound-induced polyploidy assessed as change in cisplatin-induced cytotoxicity by measuring increase in cisplatin IC50 at 5 umol/L preincubated for 72 hrs followed by compound washout and subsequent cisplatin treatment for 72 hrs by MTS assay; assay type: functional, cell-based
[22] = test system: ZR-75-1; test: Induction of apoptosis in human ZR-75-1 cells assessed as early cells at 5 umol/L incubated for 3 days by Annexin V/PI staining based flow cytometry (reference value: 0.5 %); assay type: functional; conditions: dose 5 µmol/L; time 3 day; at 5 µM
[23] = test system: T47D; test: Disruption of microtubule dynamics in human T47D cells assessed as condensed irregular-shaped chromosomes at 5 umol/L incubated for 24 hrs by immunofluorescence staining based analysis; assay type: functional, cell-based; conditions: dose 5.0 µmol/L; summary of the method: as §1
[24] = Effect on bleomycin resistance in human T47D cells with compound-induced polyploidy assessed as change in bleomycin-induced cytotoxicity by measuring increase in bleomycin IC50 at 5 umol/L preincubated for 72 hrs followed by compound washout and subsequent bleomycin treatment for 72 hrs by MTS assay; assay type: functional, cell-based
[25] = test system: MCF7; test: Induction of polyploidy in human MCF7 cells assessed as cells with 16N chromosome contents at 5 uM incubated for 48 hrs by PI staining based flow cytometry (reference value: 0); assay type: functional
[26] = test system: ZR-75-1; test: Inhibition of cell proliferation of human ZR-75-1 cells with RON-/- at 5 umol/L incubated for 72 hrs followed by media replacement without compound measured upto 10 days by microscopic analysis; assay type: functional, cell-based; conditions: dose 5.0 µmol/L
[27] = test system: T47D; test: Induction of polyploidy in human T47D cells assessed as cells with 2N chromosome contents at 5 uM incubated for 48 hrs by PI staining based flow cytometry (reference value: 48); assay type: functional
[28] = Effect on doxorubicin resistance in human ZR-75-1 cells with compound-induced polyploidy assessed as change in doxorubicin-induced cytotoxicity by measuring increase in DOX IC50 at 5 umol/L preincubated for 72 hrs followed by compound washout and subsequent doxorubicin treatment for 72 hrs by MTS assay; assay type: functional, cell-based
[29] = test system: MCF7; test: Downregulation of histone H3 expression in human MCF7 cells at 5 umol/L incubated upto 72 hrs by Western blot analysis; assay type: functional, cell-based; conditions: dose 5.0 µmol/L
Summary of the method: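 Cells were treated with 5 µmol/L for 0, 24, 48 and 72 h. Lysates were immunoblotted for AURK-B, phospho-Ser10 histone H3 and total histone H3, with β-actin reprobe as the loading control. Detection by enhanced chemiluminescence.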

[30] = test system: ZR-75-1; test: Induction of apoptosis in human ZR-75-1 cells assessed as late cells at 5 umol/L incubated for 3 days by Annexin V/PI staining based flow cytometry (reference value: 3.8 %); assay type: functional; conditions: dose 5 µmol/L; time 3 day; at 5 µM
[31] = test system: ZR-75-1; test: Inhibition of clonogenic growth in human ZR-75-1 cells incubated for 10 days by Hema-3 staining based microscopy; assay type: functional, cell-based; conditions: dose 1-5 µmol/L, time 10.0 day
Summary of the method: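 Colonies were stained with Hema-3, photographed under a microscope with a CCD camera, counted in duplicate, and expressed as % of control. Results are shown from 1 of 2 experiments.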

[32] = test system: T47D; test: Induction of apoptosis in human T47D cells assessed as late cells at 5 umol/L incubated for 3 days by Annexin V/PI staining based flow cytometry (reference value: 2.9 %); assay type: functional; conditions: dose 5 µmol/L; time 3 day; at 5 µM

`CCOc1ccn(-c2ccc(F)cc2)c(=O)c1C(=O)Nc1ccc(Oc2ccnc(N)c2Cl)c(F)c1` [BMS-777607] showed a viability at 5 µM [1] of 87.3%, an Activity [2] of 41 and an Activity [3] of 38. The Activity [4] was 12, the Activity [5] was 2.2% and the Activity [6] was “Active”. The pIC50 [7] was 6.23, the Activity [8] was 20 and the Activity [9] was 10. For the same compound, the Activity [10] was 45.5, the Activity [11] was 82% and the Activity [12] was “Tde”. The Activity [13] was “Active”, the Activity [14] was 14 and the Activity [15] was 12. The viability at 5 µM [16] was 97.3%, the Activity [17] was “Active” and the Activity [18] was 21. For the same compound, the Activity [19] was “inactive”, the Activity [20] was 15.5 and the pIC50 [21] was 8.04. The Activity [22] was 2.3%, the Activity [23] was “Active” and the pIC50 [24] was 5.56. The Activity [25] was 0, the inhibition [26] was “inactive” and the Activity [27] was 7.4. For the same compound, the pIC50 [28] was 5.93, the Activity [29] was “inactive” and the Activity [30] was 7.4%. For the same compound, the inhibition [31] was “Dose-Dependent Effect” and the Activity [32] was 8.1%.
